High-throughput results as filed in PubChem.
NadD block = inhibitors of Staphylococcus aureus NadD; purified NadD enzyme, colorimetric absorbance read-out; AID 602399; inhibition, % at 20 µM; 0.78% of 360,000 active; in the data active = inhibition above about 26%
B2AR ag = agonists of human beta-2 adrenergic receptor inducing internalization; 0.43% of 340,000 active; response, % (test concentration not listed); Am2.2-beta2AR cells, FAP receptor internalization, flow cytometry; P07550;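 active = response above a set limit, near 3 SD of response in nonfluorescent compounds, cut at about 42% in these data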
Target sequence (P07550 whole entry, looked up): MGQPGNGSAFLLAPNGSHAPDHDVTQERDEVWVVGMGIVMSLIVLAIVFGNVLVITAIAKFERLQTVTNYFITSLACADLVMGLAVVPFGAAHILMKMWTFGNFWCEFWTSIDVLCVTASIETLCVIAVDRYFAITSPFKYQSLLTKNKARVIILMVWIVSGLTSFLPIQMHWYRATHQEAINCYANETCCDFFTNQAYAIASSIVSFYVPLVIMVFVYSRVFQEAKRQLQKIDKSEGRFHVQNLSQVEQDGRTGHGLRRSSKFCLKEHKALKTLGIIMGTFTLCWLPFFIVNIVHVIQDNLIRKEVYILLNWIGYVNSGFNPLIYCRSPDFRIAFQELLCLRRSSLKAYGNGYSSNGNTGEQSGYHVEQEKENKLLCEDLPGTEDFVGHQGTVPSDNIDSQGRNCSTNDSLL
ABHD5 PLIN5 PPI = blocks binding of human ABHD5 to perilipin-5. 0.78% of 360,000 active. Split G. princeps luciferase complementation, luminescence, 4 h. AID 602281. inhibition, % at 4 µM. Q00G26+Q8WTS1;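 active = inhibition above the mean inhibition across every tested compound plus 3 SD, cut at about 22% in these data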
GRK2 inh = human GRK2 inhibition via aptamer displacement. bead flow cytometry, FAM-aptamer displacement from GRK2. inhibition of aptamer binding, % at 10 µM. 0.59% of 330,000 active. AID 488847;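 active = inhibition of aptamer binding above 40%, roughly 3 SD of noise, on plates passing a quality check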;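 note: median bead fluorescence of bound FAM aptamer so fluorescent compounds give negative values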
SENP1 FRET inh = SENP1 (human) catalytic domain inhibition. 0.21% of 360,000 active. inhibition, % at 10 µM. AID 624204. Q9P0U3. recombinant SENP1 catalytic domain, CyPet-SUMO1-YPet FRET cleavage;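 active = inhibition at least 30% at 10 µM, raw YFP signal under a set limit, fluorescence ratio 0.5 to 1.5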
Target sequence (Q9P0U3 419-644 limits assumed): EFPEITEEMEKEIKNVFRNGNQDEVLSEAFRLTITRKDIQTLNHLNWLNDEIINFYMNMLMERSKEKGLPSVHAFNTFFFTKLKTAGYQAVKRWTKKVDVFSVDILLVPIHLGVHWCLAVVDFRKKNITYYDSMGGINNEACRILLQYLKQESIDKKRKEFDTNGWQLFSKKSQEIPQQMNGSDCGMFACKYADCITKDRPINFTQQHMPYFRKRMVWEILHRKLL
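System: Recombinant human SENP1 catalytic domain, His6-tagged | Incubation: Enzyme reaction for 50 min at room temperature, dark | Medium: Tris pH 8 with BME, BSA, NP40 and catalase | Also added: 25 nM SUMO1 FRET substrate | Compound: 10 µM single point, 0.5% DMSO | Measured by: FRET fluorescence in CFP and YFP emission channels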
Numbers stand for hits; i = inactive; nt = not tested or not shown. Only some compounds are listed: those with a hit (about 2.5% of all), similar ones and a draw of the others.

SMILES	NadD block	B2AR ag	ABHD5 PLIN5 PPI	GRK2 inh	SENP1 FRET inh
C[C@@H]1CN([C@@H](C)CO)C(=O)CCCn2nncc2CO[C@H]1CN(C)C(=O)Nc1ccc(F)cc1	i	nt	i	nt	i
CN1C(=O)C(=O)/C(=C(/O)c2ccc(Br)cc2)C1c1ccc(Cl)cc1 (centres undefined)	i	i	i	i	i
CC(=O)Nc1ccc(NC(=O)c2ccco2)cc1	i	i	i	i	i
O=C1N/C(=N/NC(=O)c2cccc3ccccc23)S/C1=C\c1ccccc1OCc1ccccc1	82.0	i	i	nt	i
CCOc1ccc(N2C(=O)CC(NCC#N)C2=O)cc1 (centres undefined)	i	i	i	i	i
O=C(c1ccccc1)C1CC=CCC1C(=O)c1ccccc1 (centres undefined)	i	43.8	i	nt	i
CC(=O)Nc1ccc(NC(=O)c2nc(S(=O)(=O)Cc3cccc(C)c3)ncc2Cl)cc1	i	i	65.6	i	i
Cc1ccc(/C=C/C(=O)Nc2ccc([N+](=O)[O-])cc2)o1	i	i	28.8	i	i
O=C(Cn1cc(COc2ccccc2C(F)(F)F)nn1)c1ccc(O)cc1	i	i	i	nt	i
CN1CCN(/N=C/c2ccc(-c3ccccc3)cc2)CC1	i	i	i	i	i
CCN1C[C@@H]2[C@@H]3C(=O)N(Cc4ccccc4)C(=O)[C@@H]3[C@](C)(C(=O)OC)N2C1=NC	i	i	i	i	i
CCOC(=O)CCS(=O)(=O)c1nc(-c2ccccc2)cc(C(F)(F)F)n1	i	60	58	i	i
CC(=O)NC(c1ccccc1)c1cc(Cl)c2cccnc2c1O (centres undefined)	i	i	i	i	i
Cc1ccc(S(=O)(=O)O/N=C2\CCCc3ccccc32)cc1	i	i	i	i	i
CCCCn1c(=NC(=O)c2ccco2)c(C(=O)OCC)cc2c(=O)n3ccccc3nc21	i	i	28.0	i	i
COc1ccccc1-n1c(SCC(=O)NCc2ccc3c(c2)OCO3)nc2cc([N+](=O)[O-])ccc21	i	i	23	i	i
N#Cc1c(C(F)(F)F)cc(-c2ccc(F)cc2)nc1SCC(=O)O	i	i	i	i	i
COC(=O)c1c(NS(=O)(=O)c2ccc3ccccc3c2)sc2c1CCCC2	i	i	i	i	i
C#CCOCCOCCOCCNc1nc(N2CCN(C(=O)[C@H](CCCCN)n3cc([C@@H](N)CC(C)C)nn3)CC2)nc(N2CCN(C(=O)[C@H](Cc3cc4ccccc4[nH]3)n3cc([C@@H](N)Cc4ccc(O)cc4)nn3)CC2)n1	i	i	24.8	nt	i
COc1ccc(C(=O)COc2ccc3ccc(=O)oc3c2)c(OC)c1	i	51	i	i	i
Cc1ccccc1-c1nnn(Cc2cccc(S(=O)(=O)N3CCOCC3)c2)n1	i	i	i	i	i
Cc1cc[n+](-c2[nH]c(=O)sc2/C=N/NC([S-])=Nc2ccccc2)cc1	i	i	i	i	i
Cc1ccc(S(=O)(=O)Nc2nnc(CC(C)(C)C)s2)cc1	i	i	i	i	i
COC(=O)/C=C\C(C#N)(C#N)N=Cc1ccc(OC)cc1	i	47.1	i	nt	i
N=c1c(C(=O)NCc2ccco2)cc2c(=O)n3ccccc3nc2n1C1CCCC1	i	i	23	i	i
SMILES	NadD block	B2AR ag	ABHD5 PLIN5 PPI	GRK2 inh	SENP1 FRET inh
COc1cccc(NC(=S)NC(=O)/C=C/c2ccc(F)cc2)c1	i	i	i	nt	i
Cc1ccc(NCCN(C)C)c2c(=O)c3cc(O)ccc3sc12	i	i	i	nt	37
CC1(C)OC(c2ccccc2)=C/C(=C/C=C2C(=O)c3ccccc3C2=O)O1	i	i	i	i	95
O=[N+]([O-])c1ccc(Sc2cccc[n+]2[O-])c2nonc12	i	i	85.6	nt	40.7
O/C=c1\ccc2cccc3nc(C(F)(F)F)nc1c23	33.5	i	i	i	i
COc1ccc(/C=C2\SC(=Nc3ccccc3Cl)NC2=O)c(OC)c1	i	nt	i	nt	i
O=C(Nc1cccc(-c2csc(Nc3ccc(Cl)cc3)n2)c1)c1cc([N+](=O)[O-])cc(C(F)(F)F)c1	41.9	i	i	i	i
C/C(=N\NC(=S)NCc1ccccc1)c1ccc2ccccc2c1	i	i	i	98.0	i
CCOC(=O)C1CCCN(C(=O)Cn2sc3nc(C)cc(C)c3c2=O)C1 (centres undefined)	i	i	64.5	i	i
O=C(N/N=C/c1cn(Cc2cccc(F)c2)c2ccccc12)c1cc(O)cc(O)c1	i	i	i	89.0	i
Cc1ccccc1OCCNc1cc(N2CCN(CCO)CC2)ccc1[N+](=O)[O-]	i	i	22.4	i	i
Cc1cc(/C=C2\SC(=S)NC2=O)c(C)n1C	35	i	i	i	i
Cc1cc(C(=O)N2CCCC(N3CCN(Cc4ccc5c(c4)OCO5)CC3)C2)n[nH]1 (centres undefined)	i	i	i	i	i
CCC1Sc2ccc(S(=O)(=O)Nc3cc(OC)cc(OC)c3)cc2NC1=O (centres undefined)	i	i	i	i	i
Cc1ccc(C(=O)c2no[n+]([O-])c2C(=O)c2ccc(C)cc2)cc1	i	42.4	i	i	i
CCOC(=O)CS(=O)(=O)c1nc(-c2ccc(F)cc2)cc(C(F)(F)F)n1	i	104	53	i	i
Cc1ccc(/C=C/C(=O)N2CCN(S(=O)(=O)/C=C/c3ccccc3)CC2)o1	i	i	i	i	i
COc1ccc(C(C[N+](=O)[O-])C2(c3ccc(OC)c(OC)c3)C(=O)c3ccccc3C2=O)cc1 (centres undefined)	i	50.6	83.8	i	i
COC(=O)c1ccc(NC(=O)c2ccc(NC(=O)c3ccco3)cc2)cc1	i	i	i	83.0	i
O=C(CC[C@H]1O[C@@H](n2ccc(=O)[nH]c2=O)[C@H](O)[C@@H]1O)N[C@H](Cc1ccccc1)C(=O)NCc1ccccc1	i	nt	i	nt	i
O=C(C1=C[C@@H]2[C@H]3C(=O)N(c4cccc(Cl)c4)C(=O)[C@H]3[C@@H](C(=O)c3ccc(Cl)cc3)N2C=C1)c1ccccc1	57	i	i	i	i
Cc1ccc(S(=O)(=O)N2CCC(C(=O)N3CCC3)CC2)cc1	i	i	i	i	i
Cc1ccc(SCC(=O)NC(=O)c2ccccc2Br)c(C)c1	i	i	i	i	i
CC(C)CCOCC(O)CCC(=O)NNC(=S)Nc1ccccc1 (centres undefined)	i	i	i	i	i
COc1ccccc1C(O)P(=O)(OCC(C)C)c1ccc(N(C)C)cc1 (centres undefined)	i	i	i	i	i
COc1ccc(-c2csc(NC(=S)NC(=O)c3cccs3)n2)cc1OC	i	i	i	nt	i
Cc1cc(N2CCC(C)CC2)c(F)cc1[N+](=O)[O-]	i	i	i	i	i
CC1=C(C(=O)Nc2ccccc2)C(c2ccco2)C(C#N)=C(SCC(=O)Nc2cccc(C)c2C)N1 (centres undefined)	i	i	i	i	i
